Assay results published in ChEMBL document CHEMBL2021769, “Isolation, structure elucidation, and biological evaluation of 16,23-epoxycucurbitacin constituents from Eleaocarpus chinensis” (J Nat Prod, 2012).
Calls of active or inactive are those of the source. The rule behind the calls is not given here.

How the values were obtained:
[1] = tested on: HT-29; assay: Cytotoxicity against human HT-29 cells after 3 days by sulforhodamine B assay; assay type: functional, cell-based; conditions: HT-29, 72 h
[2] = tested on: HT-29; assay: Cytotoxicity against human HT-29 cells after 3 days by mitochondrial transmembrane potential assay; assay type: functional, cell-based; conditions: HT-29, 72 h
[3] = tested on: HT-29; assay: Antitumor activity against human HT-29 cells xenografted in immunodeficient NCr nu/nu mouse assessed as inhibition of tumor growth at 0.5 to 10 mg/kg, ip dosed as four daily injections on day 3,4,5 and 6 followed by fiber retrieval on day 7 by in-vivo hollow fiber assay; assay type: functional, organism-based
How it was run: (§1)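 Murine hollow fiber model, ip route; fibers loaded per fiber with HT29 1 × 10⁶, MCF-7 5 × 10⁶, or MDA-MB-435 1 × 10⁶ cells. Dosing 0.5 to 10 mg/kg per day for four days in 5% EtOH/5% Tween 80 in physiologic saline; paclitaxel positive control at 2.0 mg/kg per day for four days. Proliferation inhibition assessed in each cell type.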

[4] = tested on: MCF7; assay: Antitumor activity against human MCF7 cells xenografted in immunodeficient NCr nu/nu mouse assessed as inhibition of tumor growth at 0.5 to 10 mg/kg, ip dosed as four daily injections on day 3,4,5 and 6 followed by fiber retrieval on day 7 by in-vivo hollow fiber assay; assay type: functional, organism-based; how it was run: as §1
[5] = tested on: MDA-MB-435; assay: Antitumor activity against human MDA-MB-435 cells xenografted in immunodeficient NCr nu/nu mouse assessed as inhibition of tumor growth at 0.5 to 10 mg/kg, ip dosed as four daily injections on day 3,4,5 and 6 followed by fiber retrieval on day 7 by in-vivo hollow fiber assay; assay type: functional, organism-based; how it was run: as §1

SMILES | IC50 [1] [nM] | IC50 [2] [nM] | other results
CC(C)(O)C[C@H]1C[C@](C)(O)[C@H]2[C@@H](C[C@@]3(C)[C@@H]4CC=C5[C@@H](CC[C@H](O)C5(C)C)[C@]4(C)C(=O)C[C@]23C)O1 [ELAEOCARPUCIN F] | > 10000 | > 20000 | 
CC(C)=C[C@H]1C[C@](C)(O)[C@H]2[C@@H](C[C@@]3(C)[C@@H]4CC=C5[C@@H](CC[C@H](O)C5(C)C)[C@]4(C)C(=O)C[C@]23C)O1 | > 10000 | > 20000 | 
C=C(C)[C@H](O)[C@H]1C[C@](C)(O)[C@H]2[C@@H](C[C@@]3(C)[C@@H]4CC=C5[C@@H](CC[C@H](O)C5(C)C)[C@]4(C)C(=O)C[C@]23C)O1 [ELAEOCARPUCIN A] | > 10000 | > 20000 | 
CC(C)=C[C@@H]1O[C@@H]2C[C@@]3(C)[C@@H]4CC=C5[C@@H](CC[C@H](O)C5(C)C)[C@]4(C)C(=O)C[C@]3(C)[C@H]2[C@@](C)(O)[C@@H]1O [ELAEOCARPUCIN G] | 2900 |  | 
CC(=O)OC(C)(C)/C=C/C(=O)[C@](C)(O)[C@H]1[C@H](O)C[C@@]2(C)[C@@H]3CC=C4[C@@H](C[C@H](O)[C@@H](O)C4(C)C)[C@]3(C)C(=O)C[C@]12C | 540 |  | 
CC(C)=C[C@H]1C[C@](C)(O)[C@H]2[C@@H](C[C@@]3(C)[C@@H]4C(=O)C=C5[C@@H](CC[C@H](O)C5(C)C)[C@]4(C)C(=O)C[C@]23C)O1 [ELAEOCARPUCIN H] | 2700 |  | 
CC(C)(O)/C=C/C(=O)[C@](C)(O)[C@H]1[C@H](O)C[C@@]2(C)[C@@H]3CC=C4[C@@H](CC(=O)[C@H](O)C4(C)C)[C@]3(C)C(=O)C[C@]12C | 39 | > 20000 | 
CC(C)(O)/C=C/C(=O)[C@](C)(O)[C@H]1[C@H](O)C[C@@]2(C)[C@@H]3CC=C4[C@@H](C[C@H](O)C(=O)C4(C)C)[C@]3(C)C(=O)C[C@]12C [CUCURBITACIN D] | 120 | > 20000 | 
C/C(=C\[C@H]1C[C@](C)(O)[C@H]2[C@@H](C[C@@]3(C)[C@@H]4CC=C5[C@@H](CC[C@H](O)C5(C)C)[C@]4(C)C(=O)C[C@]23C)O1)CO [ELAEOCARPUCIN C] | 410 | > 20000 | inhibition [3]: inactive; inhibition [4]: inactive; inhibition [5]: inactive
CC(C)(O)/C=C/C(=O)[C@](C)(O)[C@H]1[C@H](O)C[C@@]2(C)[C@@H]3CC=C4[C@@H](C=C(O)C(=O)C4(C)C)[C@]3(C)C(=O)C[C@]12C [CUCURBITACIN I] | 190 |  | 
C/C(C=O)=C\[C@H]1C[C@](C)(O)[C@H]2[C@@H](C[C@@]3(C)[C@@H]4CC=C5[C@@H](CC[C@H](O)C5(C)C)[C@]4(C)C(=O)C[C@]23C)O1 [ELAEOCARPUCIN E] | > 10000 |  | 
C=C(C)C(=O)[C@H]1C[C@](C)(O)[C@H]2[C@@H](C[C@@]3(C)[C@@H]4CC=C5[C@@H](CC[C@H](O)C5(C)C)[C@]4(C)C(=O)C[C@]23C)O1 [ELAEOCARPUCIN D] | 5600 |  | 
CC(=O)O[C@H]1C(=O)[C@@]2(C)[C@H]([C@H](OC(=O)c3ccccc3)[C@]3(O)C[C@H](OC(=O)[C@H](O)[C@@H](NC(=O)c4ccccc4)c4ccccc4)C(C)=C1C3(C)C)[C@]1(OC(C)=O)CO[C@@H]1C[C@@H]2O [PACLITAXEL] | 6 |  | 
C=C(C)[C@@H](O)[C@H]1C[C@](C)(O)[C@H]2[C@@H](C[C@@]3(C)[C@@H]4CC=C5[C@@H](CC[C@H](O)C5(C)C)[C@]4(C)C(=O)C[C@]23C)O1 [ELAEOCARPUCIN B] | > 10000 | > 20000 | 
